# This is a sample that favours compounds with a hit; in the whole collection about 3.4% have one here.
# ANO1 activ: activates or potentiates the mouse TMEM16A chloride channel; HEK293 TMEM16A/YFP-H148Q/I152L, iodide quench fluorescence; active compounds read low; Q8BHY3; 0.3% of 340,000 active; B-score at 10 µM;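 active = fluorescence-ratio B-score plate-corrected deviation score at least 3 library SD below zero, with starting fluorescence score within 5 deviations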;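 also: channel opened by trigger with iodide after compound preincubation; score built on the fluorescence ratio of max minus min over baseline; more negative score means more quench and so TMEM16A activation or potentiation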
# CHT inh: inhibitors of human choline transporter CHT; Q9GZV3; CHT-expressing cells, membrane potential dye, choline response; active compounds read low; B-score at 10 µM; 0.86% of 310,000 active;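 active = B-score over 3 SD under the library average, and starting fluorescence ratio not unusually high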;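 also: choline stimulus applied at its EC90 after an EC20 pre-addition; B-score computed on integrated fluorescence ratio after choline addition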
# Target sequence (Q9GZV3 whole entry, looked up): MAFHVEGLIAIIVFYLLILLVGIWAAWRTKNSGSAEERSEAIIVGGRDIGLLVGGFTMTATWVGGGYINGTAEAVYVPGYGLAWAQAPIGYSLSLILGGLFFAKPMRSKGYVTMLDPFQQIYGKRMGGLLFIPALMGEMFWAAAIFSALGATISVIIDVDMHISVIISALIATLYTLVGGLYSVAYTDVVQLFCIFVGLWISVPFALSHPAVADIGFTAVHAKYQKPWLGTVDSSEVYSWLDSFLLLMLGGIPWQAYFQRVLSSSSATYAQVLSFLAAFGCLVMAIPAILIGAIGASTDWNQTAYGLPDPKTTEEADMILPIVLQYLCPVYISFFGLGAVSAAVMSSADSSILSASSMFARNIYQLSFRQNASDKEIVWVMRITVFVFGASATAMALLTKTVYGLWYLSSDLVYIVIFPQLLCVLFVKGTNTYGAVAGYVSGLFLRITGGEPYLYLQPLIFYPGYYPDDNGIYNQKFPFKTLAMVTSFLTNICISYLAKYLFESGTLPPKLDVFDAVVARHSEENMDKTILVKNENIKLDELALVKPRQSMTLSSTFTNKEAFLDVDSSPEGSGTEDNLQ
# CHT allo act: allosterically activates the human high affinity choline transporter; CHT-expressing cells, membrane potential dye, choline EC20; active compounds read high; LV-AA mutant CHT in HEK293 cells; B-score at 10 µM; 0.49% of 310,000 active;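 active = initial fluorescence not abnormally high and integrated response B-score, plate-corrected, over 3 SD above library mean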
# IMP-1 inh: blocks Pseudomonas aeruginosa IMP-1 metallo-beta-lactamase | 0.45% of 290,000 active | inhibition, % at 5.6 µM | purified IMP-1, nitrocefin hydrolysis, epi-absorbance fluorescence;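 active = inhibition above the mean plus 3 SD of all compounds in the same screening run, cut at about 4.5% in these data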;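 also: 0% = IMP-1 with DMSO and 100% = DMSO wells lacking enzyme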
#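 System: purified IMP-1 / Input: IMP-1 dispensed at 0.2 nM / Medium: 50 mM HEPES pH 7.1, 50 µM ZnSO4, 0.05% Brij 35 / Timing: 15 min enzyme–compound preincubation, then 25 min nitrocefin reaction, 25 °C / Technique: plate fluorescence quenching by hydrolysis product, ex 480/em 530 nm / Repeats: singlicate testing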
# ANO1 block: mouse TMEM16A channel inhibition, primary screen; Q8BHY3; HEK293 TMEM16A/YFP iodide influx fluorescence, ionomycin; normalized B-score (activity score, 25-100; higher = stronger inhibition) at 10 µM; 1.2% of 310,000 active;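 active = ratio plate-corrected score three or more library SD toward inhibition, starting fluorescence score within five deviations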;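 also: score derived from kinetic fluorescence span divided by baseline fluorescence per well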
# VIM-2 inhibitor: blocks Pseudomonas aeruginosa VIM-2 metallo-beta-lactamase | purified VIM-2, nitrocefin hydrolysis, epi-absorbance fluorescence | inhibition, % at 5.6 µM | 0.89% of 290,000 active | AID 1527;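 active = inhibition above the mean of all tested compounds plus 3 SD, cutoff set per screening run, cut at about 7.5% in these data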;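 also: red hydrolysis product quenches plate fluorescence so inhibitors raise well fluorescence; 0% = enzyme with DMSO and 100% = DMSO without enzyme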
# The depositor's hits bear a star; i = inactive; / = not tested or not shown.
SMILES,ANO1 activ,CHT inh,CHT allo act,IMP-1 inh,ANO1 block,VIM-2 inhibitor
C=CCN=C(NC#N)SCC(=O)c1cccc(OC)c1,i,i,i,1,25*,2
Cc1ccc(S(=O)(=O)N2CCC(=O)N(C(COCc3cccc(C(F)(F)F)c3)Cc3ccccc3)CC2)cc1 (stereo unspecified),-19*,i,i,-4,i,-1
Cc1ccc(NC(=S)Nc2ccc(Cl)c(Cl)c2)c(OC(F)F)c1,i,i,i,-2,100*,0
COc1ccccc1N1CCN(C(=O)c2oc3cc(C)cc(C)c3c2C)CC1,i,i,i,-3,25*,-2
O=C(NCCc1ccccc1)C1CCC(CNc2nc(=S)[nH]c3ccccc23)CC1 (stereo unspecified),i,i,i,-3,i,-1
O=c1c2ccccc2nc(COc2ccccc2)n1/N=C/c1cc([N+](=O)[O-])ccc1O,i,i,i,-2,100*,-3
CCN(CC)CCC=C(c1cccs1)c1cccs1,i,/,/,/,/,/
C=CCOc1ccccc1CNCCc1ccc(S(N)(=O)=O)cc1,i,i,i,-2,i,-1
Cc1ccc(/C=C2\Oc3c(ccc(O)c3CN3CCN(C)CC3)C2=O)cc1,i,i,i,1,i,9.5*
Cc1ccc2c(c1)NC(c1cccs1)C1=C(CC(C)(C)CC1=O)N2 (stereo unspecified),-5.1*,i,i,0,i,-1
O=S(=O)(c1ccc2ccccc2c1)n1cccn1,i,i,i,-2,i,0
CCOc1cc(/C=C2\N=C(SCC)SC2=O)cc([N+](=O)[O-])c1OC(C)=O,i,i,i,-2,100*,1
CCOCCCNC(=O)c1cn(C)c(=O)c2cc(OC)c(OC)cc12,i,i,i,4.7*,i,-1
CCc1cccc(NC(=O)Cn2c(=O)c3cccn3c3ccccc32)c1,i,i,i,0,i,-3
COc1ccc(C(=O)NNC(=S)NC(=O)C(C)(C)C)cc1,i,i,i,-2,25*,-2
CCCc1cc(NCCCO)n2c(nc3ccccc32)c1C#N,i,i,i,0,i,10*
O=C(COC(=O)c1ccccc1NS(=O)(=O)c1ccc(Cl)cc1)NCc1ccccc1,i,i,i,-2,100*,-5
Cc1ccc(Cl)cc1NC(=O)CSc1sc2c(O)cc(=O)[nH]c2c1C#N,-4.9*,i,i,-1,i,1
FC(F)C(F)(F)C(F)(F)C(F)(F)c1cc(-c2ccccc2)n[nH]1,i,i,i,-3,100*,-2
O=[N+]([O-])c1cccc(N=Nc2ccc(O)cc2O)c1,i,/,/,/,/,/
Cc1cc(C)nc(N(C#N)CN2C(=O)c3ccccc3C2=O)n1,i,i,i,-4,i,-1
O=C(CN1c2cccc3cccc(c23)S1(=O)=O)Nc1ccccc1F,-7.8*,i,i,-1,i,3
C=CC[n+]1ccc(/C=C2\C=Cc3cc(C)ccc3N2CC)c2ccccc21,i,/,/,-5,/,3
O=C(COC(=O)C1CCN(S(=O)(=O)c2ccccc2)CC1)NCCc1ccccc1,i,/,/,/,/,/
CCN(C(=O)COC(=O)/C(=C/c1ccccc1)NC(C)=O)c1c(N)n(Cc2ccccc2)c(=O)[nH]c1=O,i,/,/,/,/,/
SMILES,ANO1 activ,CHT inh,CHT allo act,IMP-1 inh,ANO1 block,VIM-2 inhibitor
CCOC(=O)c1c(C)[nH]c(C(=O)C(C)Cl)c1C (stereo unspecified),i,i,i,-5,i,-2
O=C(Cn1nnc2ccccc21)NNC(=O)c1ccccc1,i,i,i,-1,i,0
CC(C)(C)C(=O)NC(=S)NNC(=O)c1sc2ccccc2c1Cl,-12*,i,i,-4,100*,-2
C=CCSc1nnc(-c2cc3c(-c4ccccc4)nn(C)c3s2)n1C,i,i,i,0,i,9.5*
O=CN/C=C/c1cccc(O)c1,i,/,/,/,/,/
COc1ccc(C2=Nn3c(nnc3-c3ccco3)SC2)cc1,i,i,i,-3,i,9.8*
COc1cccc2sc3ccc(C#CC4(N)CCCCC4)cc3c(=O)c12,i,i,i,-2,i,9.0*
COc1ccc(CCNC(=O)Cn2nc(C)c3c(C)n(-c4ccccc4)nc3c2=O)c(OC)c1,-7.9*,i,i,-4,i,-2
CCc1ccc([C@@H]2CC=C(C(=O)O)[C@H](c3ccc(Cl)cc3)N2S(=O)(=O)c2ccc(C)cc2)cc1,i,i,i,/,100*,/
C=CCn1c(-c2ccccc2OC)n[nH]c1=S,i,i,i,-2,i,9.8*
O=C1NC(=O)/C(=C\c2ccc(O)cc2O)S1,i,i,i,6.0*,i,2
COc1cc(NC(=O)c2cc3ccccc3cc2O)c(OC)cc1Cl,i,i,i,0,i,0
Cc1cc(OCC(=O)NNC(=S)NC(=O)c2ccc(Br)o2)ccc1Cl,-4.6*,i,i,-3,25*,-3
CC(C)OC(=O)C[N+](C)(C)CCN1C(=O)C2C(c3ccccc3)C=CC(c3ccccc3)C2C1=O (stereo unspecified),i,i,i,13*,i,1
Cc1cccc2c(N)c3c(nc12)N(C)CC3,i,i,i,-3,i,3
CCOC(=O)Cn1nnnc1CN(Cc1ccccc1)Cc1cc2cc(CC)ccc2[nH]c1=O,i,i,i,0,25*,1
COc1ccc([C@H]2CC(=O)C=C(c3ccc(-c4ccccc4)c(F)c3)C2)cc1OC,-6.2*,/,/,/,/,/
CC(CCc1ccccc1)NC(=O)/C=C/c1ccccc1 (stereo unspecified),i,i,i,-2,i,1
Cc1ccc(C2CC(=O)C=C(O)C2)cc1 (stereo unspecified),i,i,i,-2,100*,-5
Cc1ccc(C(=O)Nc2cccc(NC(=O)CN3CCCCC3)c2)cc1,i,i,i,-5,i,-3
O=C1OC(c2ccccc2)(c2cc(Br)ccc2O)c2ccccc21 (stereo unspecified),i,/,/,/,/,/
O=C(NCC(=O)N(c1ccc(F)cc1)C(C(=O)NC1CCCCC1)c1ccncc1)c1ccco1 (stereo unspecified),i,i,i,-4,i,-1
Cc1ccc(C(C)C)c(Oc2cnccn2)c1,/,i,i,0,i,-2

# High-throughput results deposited in PubChem by several laboratories.
